Active and inactive are the calls of the source. The calls are words filed in the database; no cut-off is given here.
What was measured:
[1] = molecular target: T1, 72 kDa type IV collagenase (Homo sapiens, UniProt P08253); assay: Inhibition of human recombinant MMP-2 using Mca-Pro-Leu-Gly-Leu-Dpa-Ala-Arg-NH2.AcOH as substrate at 10 uM preincubated for 30 mins prior to substrate addition measured for 30 mins by fluorescence assay relative to control
Outline: (§1)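 Human recombinant MMP-2 (1.16 U) or MMP-12 (0.007 U) in 50 mM HEPES, 10 mM CaCl₂, 0.05% Brij-35, pH 7.5, preincubated with inhibitor 30 min at 37 °C; 4 µM OmniMMP peptide then added. Fluorescence rise (ex 320/em 400 nm) over 30 min, as percent of no-inhibitor wells. Triplicate assays, triplicate wells; mean ± SD.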
Target sequence in this assay (P08253 110-660 limits assumed): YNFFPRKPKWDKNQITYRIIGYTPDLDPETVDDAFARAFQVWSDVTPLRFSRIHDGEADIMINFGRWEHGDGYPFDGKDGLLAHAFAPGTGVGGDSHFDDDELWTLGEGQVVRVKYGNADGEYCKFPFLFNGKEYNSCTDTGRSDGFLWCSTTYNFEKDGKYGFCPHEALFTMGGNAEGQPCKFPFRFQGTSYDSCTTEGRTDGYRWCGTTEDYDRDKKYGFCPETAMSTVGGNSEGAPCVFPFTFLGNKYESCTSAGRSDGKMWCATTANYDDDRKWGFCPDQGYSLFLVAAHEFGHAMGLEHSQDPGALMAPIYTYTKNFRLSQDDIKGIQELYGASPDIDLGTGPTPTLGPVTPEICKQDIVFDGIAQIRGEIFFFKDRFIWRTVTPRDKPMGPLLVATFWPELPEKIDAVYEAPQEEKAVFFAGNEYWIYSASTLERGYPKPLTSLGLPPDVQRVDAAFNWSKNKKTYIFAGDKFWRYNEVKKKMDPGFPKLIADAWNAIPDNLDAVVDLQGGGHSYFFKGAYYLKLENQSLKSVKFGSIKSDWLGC

[2] = molecular target: T2, Tyrosinase (Agaricus bisporus) (UniProt O42713); assay: Inhibition of mushroom tyrosinase assessed as L-DOPA conversion to melanin at 10 uM preincubated for 10 mins prior to substrate addition measured after 10 mins by spectrophotometric analysis
T2 sequence (whole entry): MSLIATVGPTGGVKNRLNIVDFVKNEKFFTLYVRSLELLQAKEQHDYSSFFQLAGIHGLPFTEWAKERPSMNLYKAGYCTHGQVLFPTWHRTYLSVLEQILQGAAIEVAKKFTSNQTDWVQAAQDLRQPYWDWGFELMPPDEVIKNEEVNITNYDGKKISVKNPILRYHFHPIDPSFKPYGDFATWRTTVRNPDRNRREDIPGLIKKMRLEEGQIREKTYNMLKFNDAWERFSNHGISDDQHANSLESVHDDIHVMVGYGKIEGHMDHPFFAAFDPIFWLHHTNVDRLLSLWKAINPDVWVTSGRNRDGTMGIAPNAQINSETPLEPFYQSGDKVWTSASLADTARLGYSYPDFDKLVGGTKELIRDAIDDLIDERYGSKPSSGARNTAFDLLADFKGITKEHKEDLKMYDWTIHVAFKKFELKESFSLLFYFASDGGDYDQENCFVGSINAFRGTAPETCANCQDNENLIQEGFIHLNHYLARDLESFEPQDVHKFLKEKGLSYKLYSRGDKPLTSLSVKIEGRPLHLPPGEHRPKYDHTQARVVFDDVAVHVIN
Outline: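 Mushroom tyrosinase (30 U) in 10 mM NaH₂PO₄ pH 6.8 with 10 µM inhibitor, 10 min at room temperature; background A475 taken, L-DOPA (0.5 mM) added, A475 read again after 10 min and background subtracted. No-inhibitor wells set as 100% activity. Triplicate assays, triplicate wells; mean ± SD.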

Trypsin (Homo sapiens) = Trypsin (Homo sapiens) (UniProt P07477+P07478+P35030); assay: Inhibition of TPCK-treated trypsin (unknown origin) at 10 uM preincubated for 10 mins prior to substrate addition measured for 30 mins by spectrophotometric analysis; format: protein assay
Outline: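 Commercial colorimetric kit run per manufacturer; TPCK-treated trypsin (100 mU) in kit buffer, inhibitor at 10 µM; enzyme and inhibitor preincubated 10 min at room temperature before substrate addition.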

[3] = molecular target: T3, Macrophage metalloelastase (Homo sapiens, UniProt P39900); assay: Inhibition of human recombinant MMP-12 using Mca-Pro-Leu-Gly-Leu-Dpa-Ala-Arg-NH2.AcOH as substrate at 10 uM preincubated for 30 mins prior to substrate addition measured for 30 mins by fluorescence assay relative to control; outline: as §1
Target sequence in this assay (P39900 106-470 limits assumed): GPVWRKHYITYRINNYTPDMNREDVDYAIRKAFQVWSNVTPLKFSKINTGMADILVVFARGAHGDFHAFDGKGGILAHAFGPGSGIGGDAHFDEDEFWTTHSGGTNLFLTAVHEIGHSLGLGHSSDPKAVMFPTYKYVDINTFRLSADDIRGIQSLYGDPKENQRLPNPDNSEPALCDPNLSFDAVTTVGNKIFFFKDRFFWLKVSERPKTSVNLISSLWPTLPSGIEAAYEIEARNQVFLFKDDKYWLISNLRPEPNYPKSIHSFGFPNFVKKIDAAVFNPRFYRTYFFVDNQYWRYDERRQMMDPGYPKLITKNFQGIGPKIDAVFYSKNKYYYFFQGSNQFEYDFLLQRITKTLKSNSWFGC

[4] = molecular target: Angiotensin-converting enzyme (Homo sapiens) (UniProt P12821); assay: Inhibition of human recombinant ACE/CD143 somatic form using Mca-Pro-Leu-Gly-Leu-Dpa-Ala-Arg-NH2.AcOH as substrate at 10 uM preincubated for 10 mins prior to substrate addition measured for 30 mins by spectrophotometric analysis
Chain of Angiotensin-converting enzyme (Homo sapiens) (P12821 whole entry): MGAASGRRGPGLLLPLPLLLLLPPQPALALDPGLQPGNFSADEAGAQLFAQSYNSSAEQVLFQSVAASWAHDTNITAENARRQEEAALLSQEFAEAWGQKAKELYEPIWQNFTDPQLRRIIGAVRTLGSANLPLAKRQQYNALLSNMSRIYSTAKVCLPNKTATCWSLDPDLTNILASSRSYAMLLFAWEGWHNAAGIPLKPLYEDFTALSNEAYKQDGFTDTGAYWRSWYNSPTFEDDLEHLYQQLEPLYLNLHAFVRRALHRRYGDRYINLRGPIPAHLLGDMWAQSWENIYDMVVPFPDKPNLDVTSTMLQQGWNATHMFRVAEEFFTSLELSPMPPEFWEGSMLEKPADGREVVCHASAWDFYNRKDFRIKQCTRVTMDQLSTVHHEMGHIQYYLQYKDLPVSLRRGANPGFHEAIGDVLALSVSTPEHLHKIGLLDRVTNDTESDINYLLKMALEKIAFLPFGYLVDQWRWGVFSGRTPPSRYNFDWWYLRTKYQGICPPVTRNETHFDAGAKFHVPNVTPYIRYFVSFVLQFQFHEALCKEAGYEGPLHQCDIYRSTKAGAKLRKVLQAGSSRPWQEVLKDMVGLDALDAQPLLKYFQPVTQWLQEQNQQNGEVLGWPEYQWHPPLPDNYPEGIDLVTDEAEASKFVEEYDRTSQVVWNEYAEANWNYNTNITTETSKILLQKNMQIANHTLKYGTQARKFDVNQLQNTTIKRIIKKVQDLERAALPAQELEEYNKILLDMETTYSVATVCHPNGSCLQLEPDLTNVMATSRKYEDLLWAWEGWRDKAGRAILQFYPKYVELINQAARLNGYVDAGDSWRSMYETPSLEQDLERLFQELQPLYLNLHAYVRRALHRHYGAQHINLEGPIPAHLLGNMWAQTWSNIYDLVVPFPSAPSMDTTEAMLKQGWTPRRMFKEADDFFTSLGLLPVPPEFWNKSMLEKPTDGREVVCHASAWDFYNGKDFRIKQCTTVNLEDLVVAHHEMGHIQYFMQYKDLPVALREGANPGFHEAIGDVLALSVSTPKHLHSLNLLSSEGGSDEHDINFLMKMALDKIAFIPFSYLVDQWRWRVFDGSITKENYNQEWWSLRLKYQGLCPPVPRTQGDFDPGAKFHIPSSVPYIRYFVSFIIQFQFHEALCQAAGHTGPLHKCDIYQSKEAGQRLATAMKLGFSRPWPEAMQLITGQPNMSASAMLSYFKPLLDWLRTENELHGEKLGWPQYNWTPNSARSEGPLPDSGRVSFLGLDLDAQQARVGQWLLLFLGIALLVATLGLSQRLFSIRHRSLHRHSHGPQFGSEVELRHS
Outline: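 Human recombinant somatic ACE/CD143 (20 ng) in 50 mM MES pH 6.5 with inhibitor at 10 µM, preincubated 10 min at 37 °C; OmniMMP fluorogenic peptide (4 µM) then added. Fluorescence (ex 320/em 400 nm) read over 30 min. Data normalized to uninhibited enzyme; triplicate assays, each inhibitor in triplicate; mean ± SD.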

[5] = molecular target: Histone deacetylase 2 (Homo sapiens) (UniProt Q92769); conditions: at 10 µM;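 further: fluorescence readout of HDAC2 deacetylase activity, compound preincubated with HDAC2 5 min before substrate, signal read after 30 min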
Chain of Histone deacetylase 2 (Homo sapiens) (Q92769 whole entry): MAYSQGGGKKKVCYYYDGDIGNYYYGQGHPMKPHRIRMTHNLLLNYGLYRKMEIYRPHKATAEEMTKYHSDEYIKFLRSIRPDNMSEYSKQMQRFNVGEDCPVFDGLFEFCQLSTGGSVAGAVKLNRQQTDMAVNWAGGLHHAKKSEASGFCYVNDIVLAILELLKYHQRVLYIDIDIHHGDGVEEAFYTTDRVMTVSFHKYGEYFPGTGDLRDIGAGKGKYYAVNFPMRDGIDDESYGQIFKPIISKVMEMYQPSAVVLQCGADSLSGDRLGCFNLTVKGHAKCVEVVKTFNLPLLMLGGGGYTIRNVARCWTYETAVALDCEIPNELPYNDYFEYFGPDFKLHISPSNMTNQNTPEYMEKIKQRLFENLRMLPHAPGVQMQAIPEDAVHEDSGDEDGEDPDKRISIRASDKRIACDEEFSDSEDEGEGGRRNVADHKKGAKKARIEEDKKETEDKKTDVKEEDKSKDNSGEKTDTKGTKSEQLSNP

[6] = molecular target: T3, Macrophage metalloelastase; assay: Inhibition of human recombinant MMP-12 using Mca-Pro-Leu-Gly-Leu-Dpa-Ala-Arg-NH2.AcOH as substrate preincubated for 30 mins prior to substrate addition measured for 30 mins by fluorescence assay
Outline: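 Human recombinant MMP-12 (0.007 U) was preincubated with inhibitor at 37 °C for 30 min in 50 mM HEPES, 10 mM CaCl₂, 0.05% Brij-35, pH 7.5. OmniMMP substrate was then added, and fluorescence (ex 320/em 400 nm) was followed for 30 min. Activity is the fluorescence increase relative to no-inhibitor wells (set to 100%). Triplicate assays, each with triplicate inhibitor wells; mean ± SD.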
Target sequence in this assay (P39900 whole entry): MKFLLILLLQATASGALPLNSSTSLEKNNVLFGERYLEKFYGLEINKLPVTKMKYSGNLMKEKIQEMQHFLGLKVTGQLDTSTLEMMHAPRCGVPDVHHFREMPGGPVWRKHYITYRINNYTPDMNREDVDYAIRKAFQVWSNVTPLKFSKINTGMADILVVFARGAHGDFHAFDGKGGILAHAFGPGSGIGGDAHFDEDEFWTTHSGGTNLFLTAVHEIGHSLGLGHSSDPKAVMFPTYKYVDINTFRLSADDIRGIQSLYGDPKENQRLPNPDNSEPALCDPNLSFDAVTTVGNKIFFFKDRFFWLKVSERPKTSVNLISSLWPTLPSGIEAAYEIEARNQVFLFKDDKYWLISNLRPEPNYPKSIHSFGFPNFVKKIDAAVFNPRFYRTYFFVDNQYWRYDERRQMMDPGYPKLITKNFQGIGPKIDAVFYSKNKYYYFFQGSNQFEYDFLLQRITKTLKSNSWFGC

[7] = molecular target: T1, 72 kDa type IV collagenase; assay: Inhibition of human recombinant MMP-2 using Mca-Pro-Leu-Gly-Leu-Dpa-Ala-Arg-NH2.AcOH as substrate preincubated for 30 mins prior to substrate addition measured for 30 mins by fluorescence assay
Outline: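 Human recombinant MMP-2 (1.16 U) in 50 mM HEPES, 10 mM CaCl₂, 0.05% Brij-35, pH 7.5, is preincubated with inhibitor at 37 °C for 30 min. 4 µM OmniMMP substrate then starts the reaction. Fluorescence (ex 320/em 400 nm) is followed for 30 min. Activity is the fluorescence increase relative to no-inhibitor wells, as a percentage. Three assays, each in triplicate; mean ± SD.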
Target sequence in this assay (P08253 whole entry): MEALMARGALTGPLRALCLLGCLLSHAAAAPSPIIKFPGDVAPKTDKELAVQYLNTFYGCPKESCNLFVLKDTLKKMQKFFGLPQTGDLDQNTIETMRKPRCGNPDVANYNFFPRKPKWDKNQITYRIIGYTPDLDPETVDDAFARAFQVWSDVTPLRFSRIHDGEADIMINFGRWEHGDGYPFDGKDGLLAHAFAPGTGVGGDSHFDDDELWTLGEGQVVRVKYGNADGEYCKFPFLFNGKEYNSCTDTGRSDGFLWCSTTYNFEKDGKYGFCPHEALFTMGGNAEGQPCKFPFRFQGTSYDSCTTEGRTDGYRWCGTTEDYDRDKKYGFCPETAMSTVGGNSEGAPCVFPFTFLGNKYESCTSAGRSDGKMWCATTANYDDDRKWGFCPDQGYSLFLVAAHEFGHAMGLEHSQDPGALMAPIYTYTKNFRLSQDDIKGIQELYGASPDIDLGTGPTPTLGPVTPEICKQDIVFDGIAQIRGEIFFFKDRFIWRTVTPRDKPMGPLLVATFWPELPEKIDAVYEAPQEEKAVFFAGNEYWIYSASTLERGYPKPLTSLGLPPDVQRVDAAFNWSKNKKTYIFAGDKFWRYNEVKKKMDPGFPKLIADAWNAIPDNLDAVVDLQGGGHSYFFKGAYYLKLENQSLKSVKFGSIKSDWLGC

[8] = molecular target: Matrix metalloproteinase-9 (Homo sapiens, UniProt P14780); assay: Inhibition of MMP-9 (unknown origin)
Chain of Matrix metalloproteinase-9 (P14780 whole entry): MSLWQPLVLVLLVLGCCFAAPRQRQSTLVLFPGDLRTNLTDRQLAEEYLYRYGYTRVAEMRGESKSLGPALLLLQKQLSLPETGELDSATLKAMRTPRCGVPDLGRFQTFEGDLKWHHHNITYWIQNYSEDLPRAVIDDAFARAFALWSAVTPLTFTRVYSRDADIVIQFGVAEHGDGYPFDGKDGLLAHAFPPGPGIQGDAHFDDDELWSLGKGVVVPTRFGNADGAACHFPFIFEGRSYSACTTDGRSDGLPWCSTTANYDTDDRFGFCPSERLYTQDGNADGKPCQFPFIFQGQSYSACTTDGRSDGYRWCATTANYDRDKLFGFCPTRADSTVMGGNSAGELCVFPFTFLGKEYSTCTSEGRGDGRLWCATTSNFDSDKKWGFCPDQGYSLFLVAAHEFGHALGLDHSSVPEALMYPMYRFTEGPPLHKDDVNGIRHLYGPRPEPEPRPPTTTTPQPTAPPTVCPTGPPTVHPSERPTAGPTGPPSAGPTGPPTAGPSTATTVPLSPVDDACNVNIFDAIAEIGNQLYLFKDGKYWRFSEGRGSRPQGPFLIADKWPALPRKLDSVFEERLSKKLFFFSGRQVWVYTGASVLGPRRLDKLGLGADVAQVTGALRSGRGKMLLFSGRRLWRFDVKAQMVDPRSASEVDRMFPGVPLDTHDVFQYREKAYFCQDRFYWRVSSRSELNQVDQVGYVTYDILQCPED

[9] = Inhibition of MMP (unknown origin); set-up: species or system Homo sapiens
Homo sapiens = organism: Homo sapiens; assay: Binding affinity to ferritin (unknown origin) assessed as removal of ferric ion at 1 mM measured for 1 hr by UV-vis spectrophotometric analysis

Row | Compound | inhibition [1] | inhibition [2] | inhibition (Trypsin (Homo sapiens)) | inhibition [3] | inhibition [4] | inhibition [5] | IC50 [6] [nM] | IC50 [7] [nM] | IC50 [8] [nM] | IC50 [9] [nM] | Activity (Homo sapiens)
1 | O=C(CCCCCCC(=O)Nc1ccccc1)NO | < 25% | inactive | inactive | < 25% | Active | – | – | – | – | – | –
2 | CC(c1cc2ccccc2s1)N(O)C(N)=O (centres undefined) | Active | inactive | inactive | Active | – | inactive | – | – | – | – | –
3 | C[C@H](CS)C(=O)N1CCC[C@H]1C(=O)O | < 10% | inactive | inactive | Active | – | inactive | – | – | – | – | –
4 | O=C(NCc1ccc(-c2ccccc2)cc1)c1cccc(=O)n1O | 80% | inactive | inactive | 100% | Active | inactive | 18 | – | – | – | –
5 | O=C(O)[C@H](Cc1ccccc1)NS(=O)(=O)c1ccc(-c2ccccc2)cc1 | Active | inactive | inactive | Active | inactive | inactive | – | 240 | 310 | – | –
6 | CC(=O)Nc1nnc(S(N)(=O)=O)s1 | Active | inactive | inactive | Active | – | inactive | – | – | – | – | –
7 | O=C(/C=C/c1ccc(Cl)cc1Cl)NO | < 25% | inactive | inactive | < 25% | – | Active | – | – | – | – | –
8 | COc1ccc(S(=O)(=O)N(Cc2cccnc2)[C@@H](C(=O)NO)C(C)C)cc1 [CGS-27023A] | 95% | inactive | inactive | 95% | Active | inactive | – | – | – | 8 | –
9 | Cc1nc(C(=O)NCc2ccc(F)cc2)c(O)c(=O)[nH]1 | 50% | inactive | inactive | Active | – | inactive | – | – | – | – | –
10 | CC(=O)N(O)CCCCCNC(=O)CCC(=O)N(O)CCCCCNC(=O)CCC(=O)N(O)CCCCCN | Active | inactive | inactive | Active | – | inactive | – | – | – | – | Active
11 | CC(/C=C/C(=O)NO)=C\[C@@H](C)C(=O)c1ccc(N(C)C)cc1 | – | – | – | – | – | Active | – | – | – | – | –

From ChEMBL document CHEMBL2434956, “Investigating the selectivity of metalloenzyme inhibitors” (J Med Chem, 2013)
